One may read the inhibition as the drop in the measured response relative to a control, in per cent. The IC50 is the point on the concentration scale where inhibition reaches its midpoint. In general, half-life refers to the time in which the quantity being followed falls by half. Read a high half-life as slow loss. A word on the Cmax: it is the maximum level reached in the sampled fluid or tissue.

The target in data set [1] is T1, CYP2C9 (Homo sapiens, UniProt P11712). The data set is described as follows: Time dependent irreversible inhibition of CYP2C9 in human liver microsomes at 10 uM preincubated with compound followed by NADPH addition by LC-MS/MS analysis. It counts as ADME. As to conditions: liver microsomes. Put shortly:
(§1)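 HLM (0.2 mg/ml) with 10 µM compound were preincubated 0, 5, 10 or 20 min at 37°C with 1 mM NADPH or PBS. Substrate cocktail (halved concentrations) plus NADPH was then added for 10 min. Metabolites were measured by LC-MS/MS. Kobs is the slope of relative activity versus preincubation time.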
In general terms: Microsomes from liver hold many membrane-bound enzymes, among them those of drug oxidation.

The target of data set [2] is Hepatocyte growth factor receptor (Homo sapiens, UniProt P08581). The data set is described as follows: Inhibition of c-MET (unknown origin) using TK substrate-biotin peptide as substrate preincubated for 5 to 10 mins followed by ATP addition measured after 30 mins by HTRF assay.
For a further data set, the system named is SNU-5. Kind of data set: Growth inhibition of human SNU5 cells after 72 hrs by CCK-8 assay. The data set is classed as functional, cell-based. The settings on record: snu-5. On the technique in general: Tetrazolium dyes change colour on reduction, which living cells bring about.
Data set [3] has as its target T1, CYP2C9. Kind of data set: Reversible inhibition of CYP2C9 in human liver microsomes at 10 uM after 20 mins by in presence of NADPH LC-MS/MS analysis. The data set is classed as ADME. The settings on record: liver microsomes.
Another data set concerns the target CYP2D6 (Homo sapiens, UniProt P10635). The data set is described as follows: Reversible inhibition of CYP2D6 in human liver microsomes at 10 uM after 20 mins in presence of NADPH by LC-MS/MS analysis. As to conditions: liver microsomes. It counts as ADME.
Data set [4] addresses T2, CYP1A2 (Homo sapiens, UniProt P05177).
T2 sequence (P05177 whole entry): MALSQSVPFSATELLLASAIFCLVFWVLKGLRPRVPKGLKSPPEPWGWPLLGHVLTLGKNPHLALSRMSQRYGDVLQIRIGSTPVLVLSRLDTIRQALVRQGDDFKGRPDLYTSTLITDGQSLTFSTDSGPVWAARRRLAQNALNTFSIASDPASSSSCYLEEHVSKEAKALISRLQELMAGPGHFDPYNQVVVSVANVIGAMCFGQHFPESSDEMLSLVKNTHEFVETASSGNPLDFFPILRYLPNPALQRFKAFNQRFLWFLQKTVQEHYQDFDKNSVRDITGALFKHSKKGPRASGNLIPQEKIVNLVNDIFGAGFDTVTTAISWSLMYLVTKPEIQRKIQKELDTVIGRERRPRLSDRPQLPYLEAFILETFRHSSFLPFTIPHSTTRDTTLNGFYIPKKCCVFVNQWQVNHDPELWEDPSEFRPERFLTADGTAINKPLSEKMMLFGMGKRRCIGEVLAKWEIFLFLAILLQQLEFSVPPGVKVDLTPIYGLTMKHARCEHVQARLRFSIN
The data set is described as follows: Reversible inhibition of CYP1A2 in human liver microsomes at 10 uM after 20 mins in presence of NADPH by LC-MS/MS analysis. It counts as ADME.

For data set [5], the target named is T2, CYP1A2. Kind of data set: Time dependent irreversible inhibition of CYP1A2 in human liver microsomes at 10 uM preincubated with compound followed by NADPH addition by LC-MS/MS analysis. The settings on record: liver microsomes. It counts as ADME. Put shortly: as §1
Data set [6] in a line: Half life in Sprague-Dawley rat plasma at 1 mg/kg, iv by UPLC-MS/MS analysis. The data set is classed as ADME, organism-based. The essentials:
(§2)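 Male Sprague-Dawley rats (180-220 g) were fasted overnight with free access to water. Dosing was intravenous (n=2) or oral at 6 mg/kg (n=3). Heparinized blood was drawn from 0 to 1440 min. Plasma was frozen at -20°C, then precipitated with acetonitrile containing internal standard, centrifuged and analysed by UPLC-MS/MS.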

Data set [7] in a line: Cmax in Sprague-Dawley rat plasma at 6 mg/kg, po by UPLC-MS/MS analysis. Further details: dose 6 mg/kg, route oral. It counts as ADME, organism-based. Put shortly: as §2
The next data set concerns Rattus norvegicus. The data set is described as follows: Oral bioavailability in Sprague-Dawley rat plasma at 6 mg/kg by UPLC-MS/MS analysis. The data set is classed as ADME, organism-based. As to conditions: in vivo. Put shortly:
as §2

Data set [8] has as its target Vascular endothelial growth factor receptor 1 (Homo sapiens, UniProt P17948). Kind of data set: Inhibition of FLT1 (unknown origin) using FAM-labeled peptide as substrate preincubated for 5 to 10 mins followed by substrate/ATP addition measured after 30 to 60 mins by mobility shift assay. Put shortly:
(§3)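 Caliper mobility-shift assay with FAM-labeled peptide substrate. Buffer: 50 mM HEPES pH 7.5, 0.0015% Brij-35, 10 mM MgCl2, 2 mM DTT, with kinase-specific enzyme levels. […] Incubation was 30-60 min at 28°C, stopped with EDTA buffer. Read-out was % conversion.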

The target in data set [9] is Mast/stem cell growth factor receptor Kit (Homo sapiens, UniProt P10721). Kind of data set: Inhibition of c-Kit (unknown origin) using FAM-labeled peptide as substrate preincubated for 5 to 10 mins followed by substrate/ATP addition measured after 30 to 60 mins by mobility shift assay. The essentials:
as §3

The target of data set [10] is Platelet-derived growth factor receptor beta (Homo sapiens, UniProt P09619). Kind of data set: Inhibition of PDGFRbeta (unknown origin) using FAM-labeled peptide as substrate preincubated for 5 to 10 mins followed by substrate/ATP addition measured after 30 to 60 mins by mobility shift assay. Put shortly: as §3
Chain of Platelet-derived growth factor receptor beta (P09619 whole entry): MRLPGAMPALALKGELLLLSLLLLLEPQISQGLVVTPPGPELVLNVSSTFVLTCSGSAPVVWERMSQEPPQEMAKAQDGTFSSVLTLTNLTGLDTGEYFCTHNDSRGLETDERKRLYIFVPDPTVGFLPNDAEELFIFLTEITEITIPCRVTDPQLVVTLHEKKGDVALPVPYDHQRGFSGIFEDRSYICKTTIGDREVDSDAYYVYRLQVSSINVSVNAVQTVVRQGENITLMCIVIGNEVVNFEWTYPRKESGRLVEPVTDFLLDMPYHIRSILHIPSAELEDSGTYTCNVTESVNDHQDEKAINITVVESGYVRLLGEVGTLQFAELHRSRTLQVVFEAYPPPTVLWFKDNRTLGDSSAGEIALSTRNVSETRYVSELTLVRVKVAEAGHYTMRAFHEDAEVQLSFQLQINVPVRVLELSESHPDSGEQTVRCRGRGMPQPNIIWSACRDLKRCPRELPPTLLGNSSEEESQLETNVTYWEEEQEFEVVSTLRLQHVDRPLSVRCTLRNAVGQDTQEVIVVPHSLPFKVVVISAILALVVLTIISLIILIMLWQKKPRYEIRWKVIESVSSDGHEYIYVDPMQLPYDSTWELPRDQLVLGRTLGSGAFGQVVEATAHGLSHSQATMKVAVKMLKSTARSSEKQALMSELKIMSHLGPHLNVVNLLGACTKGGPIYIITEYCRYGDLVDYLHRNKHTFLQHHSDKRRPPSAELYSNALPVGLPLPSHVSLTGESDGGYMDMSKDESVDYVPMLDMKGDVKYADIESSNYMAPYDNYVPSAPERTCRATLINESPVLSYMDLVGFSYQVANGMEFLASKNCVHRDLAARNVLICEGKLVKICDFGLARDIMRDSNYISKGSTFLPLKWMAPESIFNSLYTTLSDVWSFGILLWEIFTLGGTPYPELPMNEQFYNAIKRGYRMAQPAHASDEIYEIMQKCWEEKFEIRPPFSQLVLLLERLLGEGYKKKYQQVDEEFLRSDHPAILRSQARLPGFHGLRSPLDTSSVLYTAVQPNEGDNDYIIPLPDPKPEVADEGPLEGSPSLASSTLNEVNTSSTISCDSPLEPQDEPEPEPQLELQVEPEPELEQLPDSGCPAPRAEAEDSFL
The target in data set [11] is Epidermal growth factor receptor (Homo sapiens, UniProt P00533). Kind of data set: Inhibition of EGFR (unknown origin) using FAM-labeled peptide as substrate preincubated for 5 to 10 mins followed by substrate/ATP addition measured after 30 to 60 mins by mobility shift assay. Put shortly:
as §3

A further data set has as its target Ephrin type-A receptor 2 (Homo sapiens, UniProt P29317). The data set is described as follows: Inhibition of EPHA2 (unknown origin) using FAM-labeled peptide as substrate preincubated for 5 to 10 mins followed by substrate/ATP addition measured after 30 to 60 mins by mobility shift assay. Put shortly: as §3
In data set [12] the target is Fibroblast growth factor receptor 1 (Homo sapiens, UniProt P11362). Kind of data set: Inhibition of FGFR1 (unknown origin) using FAM-labeled peptide as substrate preincubated for 5 to 10 mins followed by substrate/ATP addition measured after 30 to 60 mins by mobility shift assay. Put shortly: as §3
Data set [13] deals with NCI-H1993. The data set is described as follows: Antitumor activity against human NCI-H1993 cells xenografted in BALB/c athymic nude mouse assessed as tumor growth inhibition at 1 mg/kg, po administered once daily for 3 weeks. The data set is classed as functional. The settings on record: 504 h, read-out: TGI. Put shortly:
(§4)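 BALB/c nude mice, 5-6 weeks old, kept under SPF conditions, received 7×10^6 NCI-H1993 cells s.c. in the right flank. At 150-250 mm³ they were sorted and randomized, n=7 per group, with vehicle controls. Dosing was oral, once daily for 3 weeks. […] Mean±SEM, Student's t-test.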
(In xenograft studies the graft and the host belong to different species.)

For data set [14], the system named is NCI-H1993. The data set is described as follows: Antitumor activity against human NCI-H1993 cells xenografted in BALB/c athymic nude mouse assessed as tumor growth inhibition at 10 mg/kg, po administered once daily for 3 weeks. It counts as functional. As to conditions: 504 h, read-out: TGI. Put shortly:
as §4

The next data set relates to Mus musculus. The data set is described as follows: Toxicity in BALB/c athymic nude mouse xenografted with human SNU5 cells assessed as body weight loss at 0.3 to 3 mg/kg, po administered once daily for 2 weeks. The data set is classed as organism-based. As to conditions: in vivo, 336 h. The essentials: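 Female/male BALB/c nude mice (5-6 weeks, SPF). NCI-H1993 cells (7×10^6 in 140 µL) or SNU-5 cells (6×10^6 in 200 µL) injected s.c. into the right flank. Dosing started at mean tumour volume 150-250 mm³ (NCI-H1993) or 100-200 mm³ (SNU-5). Randomized, n = 7 (NCI-H1993) or 6 (SNU-5) per group. Oral dosing once daily; vehicle controls. Body weight and signs of toxicity monitored during treatment.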

T1 sequence (P11712 whole entry): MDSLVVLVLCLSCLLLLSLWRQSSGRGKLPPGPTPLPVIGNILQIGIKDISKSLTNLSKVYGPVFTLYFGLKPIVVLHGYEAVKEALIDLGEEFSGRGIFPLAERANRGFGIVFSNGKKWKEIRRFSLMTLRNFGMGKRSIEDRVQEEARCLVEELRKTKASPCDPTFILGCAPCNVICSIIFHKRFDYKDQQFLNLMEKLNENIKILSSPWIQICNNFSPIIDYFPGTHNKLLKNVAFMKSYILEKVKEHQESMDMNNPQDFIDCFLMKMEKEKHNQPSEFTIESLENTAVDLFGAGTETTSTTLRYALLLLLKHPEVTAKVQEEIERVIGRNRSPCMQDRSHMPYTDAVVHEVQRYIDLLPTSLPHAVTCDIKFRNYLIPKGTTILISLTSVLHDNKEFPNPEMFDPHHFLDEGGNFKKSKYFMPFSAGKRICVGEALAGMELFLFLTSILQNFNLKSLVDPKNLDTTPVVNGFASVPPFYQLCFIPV
Chain of Epidermal growth factor receptor (P00533 whole entry): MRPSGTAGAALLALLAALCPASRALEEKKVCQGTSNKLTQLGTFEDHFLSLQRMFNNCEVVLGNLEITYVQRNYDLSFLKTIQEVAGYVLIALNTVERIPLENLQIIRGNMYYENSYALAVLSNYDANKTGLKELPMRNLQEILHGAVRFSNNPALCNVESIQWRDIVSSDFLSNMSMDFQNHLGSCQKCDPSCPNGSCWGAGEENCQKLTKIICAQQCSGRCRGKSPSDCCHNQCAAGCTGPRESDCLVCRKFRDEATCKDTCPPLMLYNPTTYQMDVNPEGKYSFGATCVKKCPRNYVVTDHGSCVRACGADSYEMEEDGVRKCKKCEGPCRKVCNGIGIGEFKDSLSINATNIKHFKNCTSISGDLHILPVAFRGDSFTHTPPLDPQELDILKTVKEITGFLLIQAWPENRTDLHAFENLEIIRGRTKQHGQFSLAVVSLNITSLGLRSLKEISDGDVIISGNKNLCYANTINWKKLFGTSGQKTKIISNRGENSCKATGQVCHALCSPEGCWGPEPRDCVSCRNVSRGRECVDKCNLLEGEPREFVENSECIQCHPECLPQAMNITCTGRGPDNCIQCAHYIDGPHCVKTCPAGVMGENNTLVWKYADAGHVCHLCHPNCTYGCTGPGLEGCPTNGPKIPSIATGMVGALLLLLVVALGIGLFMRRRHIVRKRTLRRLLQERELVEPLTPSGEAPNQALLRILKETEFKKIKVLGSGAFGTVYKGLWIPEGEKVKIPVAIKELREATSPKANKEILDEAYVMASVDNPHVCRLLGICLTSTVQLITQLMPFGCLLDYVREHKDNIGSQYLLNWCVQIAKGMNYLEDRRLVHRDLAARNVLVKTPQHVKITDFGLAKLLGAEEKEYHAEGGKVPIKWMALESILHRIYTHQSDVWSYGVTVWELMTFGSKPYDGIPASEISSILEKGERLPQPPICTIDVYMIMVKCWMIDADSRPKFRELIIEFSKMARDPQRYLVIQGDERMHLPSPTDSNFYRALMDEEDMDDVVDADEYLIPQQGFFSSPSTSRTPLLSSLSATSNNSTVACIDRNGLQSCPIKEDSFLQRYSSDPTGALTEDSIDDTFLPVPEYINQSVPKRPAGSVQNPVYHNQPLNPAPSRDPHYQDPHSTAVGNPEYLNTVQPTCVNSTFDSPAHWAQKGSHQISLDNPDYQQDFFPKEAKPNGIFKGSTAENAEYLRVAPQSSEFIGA
Chain of Ephrin type-A receptor 2 (P29317 whole entry): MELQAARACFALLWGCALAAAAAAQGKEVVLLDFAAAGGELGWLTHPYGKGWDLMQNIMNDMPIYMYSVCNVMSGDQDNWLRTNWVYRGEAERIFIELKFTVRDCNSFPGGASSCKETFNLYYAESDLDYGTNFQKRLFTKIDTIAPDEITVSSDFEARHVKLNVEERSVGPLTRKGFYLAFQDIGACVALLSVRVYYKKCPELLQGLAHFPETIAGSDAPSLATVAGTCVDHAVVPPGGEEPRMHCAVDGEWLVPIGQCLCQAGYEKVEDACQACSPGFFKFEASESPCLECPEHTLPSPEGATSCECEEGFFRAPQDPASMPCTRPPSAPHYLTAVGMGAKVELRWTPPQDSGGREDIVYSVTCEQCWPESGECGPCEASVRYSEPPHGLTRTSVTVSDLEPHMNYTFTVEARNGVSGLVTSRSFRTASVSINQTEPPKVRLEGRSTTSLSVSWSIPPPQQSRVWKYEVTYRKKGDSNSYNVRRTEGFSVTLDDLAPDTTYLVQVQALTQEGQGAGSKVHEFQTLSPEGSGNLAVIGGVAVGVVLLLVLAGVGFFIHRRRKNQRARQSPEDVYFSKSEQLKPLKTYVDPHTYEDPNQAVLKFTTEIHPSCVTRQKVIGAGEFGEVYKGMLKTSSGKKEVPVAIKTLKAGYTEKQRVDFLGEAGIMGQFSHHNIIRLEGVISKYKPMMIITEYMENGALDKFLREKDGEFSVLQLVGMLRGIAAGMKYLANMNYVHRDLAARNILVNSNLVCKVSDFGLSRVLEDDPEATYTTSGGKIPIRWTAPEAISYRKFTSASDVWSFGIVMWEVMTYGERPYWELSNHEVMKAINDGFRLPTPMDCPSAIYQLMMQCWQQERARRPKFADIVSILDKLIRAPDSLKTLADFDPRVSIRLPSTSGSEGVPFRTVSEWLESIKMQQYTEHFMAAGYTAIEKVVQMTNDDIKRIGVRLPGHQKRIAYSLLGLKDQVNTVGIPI
Chain of Mast/stem cell growth factor receptor Kit (P10721 whole entry): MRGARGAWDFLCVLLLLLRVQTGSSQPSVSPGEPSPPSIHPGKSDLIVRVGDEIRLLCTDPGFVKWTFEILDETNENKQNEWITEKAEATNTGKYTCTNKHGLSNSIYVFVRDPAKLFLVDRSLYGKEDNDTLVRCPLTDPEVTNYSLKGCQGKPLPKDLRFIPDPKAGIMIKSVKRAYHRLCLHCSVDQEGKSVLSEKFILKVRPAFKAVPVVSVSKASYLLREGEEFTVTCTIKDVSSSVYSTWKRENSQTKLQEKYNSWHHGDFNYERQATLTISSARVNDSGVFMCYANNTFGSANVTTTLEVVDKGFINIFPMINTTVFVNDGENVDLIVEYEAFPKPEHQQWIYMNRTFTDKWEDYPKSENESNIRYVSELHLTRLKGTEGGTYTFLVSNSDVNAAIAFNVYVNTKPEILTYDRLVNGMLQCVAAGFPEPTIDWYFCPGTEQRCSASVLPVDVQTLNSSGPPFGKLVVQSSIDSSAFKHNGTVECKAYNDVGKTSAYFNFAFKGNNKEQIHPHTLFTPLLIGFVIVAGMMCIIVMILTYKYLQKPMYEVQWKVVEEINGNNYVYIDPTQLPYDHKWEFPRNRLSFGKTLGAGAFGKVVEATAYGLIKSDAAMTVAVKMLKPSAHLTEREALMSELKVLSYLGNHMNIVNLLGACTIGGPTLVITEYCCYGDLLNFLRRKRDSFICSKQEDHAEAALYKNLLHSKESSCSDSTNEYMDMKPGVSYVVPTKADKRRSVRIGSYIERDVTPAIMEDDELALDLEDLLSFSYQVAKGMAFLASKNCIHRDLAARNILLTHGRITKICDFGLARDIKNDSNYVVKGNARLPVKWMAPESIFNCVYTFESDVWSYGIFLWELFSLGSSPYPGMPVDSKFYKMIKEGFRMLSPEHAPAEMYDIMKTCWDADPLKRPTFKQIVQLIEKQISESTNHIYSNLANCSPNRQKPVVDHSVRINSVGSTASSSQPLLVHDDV

On to `CC(c1cc2cc(-c3cnn(C)c3)cnc2cc1F)n1nnc2ncc(-c3cnn(CCO)c3)nc21` (stereo in doubt; 14), for which the inhibition at 10 µM on CYP2C9 [1] and at CYP1A2 [5] was < 50% each time. Also, the IC50 in data set [2] is 0.0006 µM; in the data set on SNU-5, 0.002 µM; in [8] it was > 30 µM; in data set [9] it was 5.4 µM; in data set [10], > 30 µM; in data set [11], > 30 µM. Further, the IC50 (on Ephrin type-A receptor 2; in data set [12]) was > 30 µM throughout. Besides, the inhibition at 20 min, 10 µM on CYP2C9 [3], at CYP2D6 and on CYP1A2 [4] was < 50% throughout. Further, the half-life in [6] was 3.7 h. The compound further yielded a Cmax in data set [7] of 135 ng/mL. The F in the data set with Rattus norvegicus turned out to be 12.1%. Moreover, the inhibition in vivo at 1 mg/kg in the data set with NCI-H1993 [13] was 78.7%. Also, the inhibition in vivo at 10 mg/kg in the data set with NCI-H1993 [14] was found to be 90.8%. For the same compound, the Activity entry in the data set on Mus musculus was “Non-Toxic”.

The values above are taken from ChEMBL document CHEMBL4020721 (Eur J Med Chem, 2017).
